Reference: ChEMBL document CHEMBL1148461, “Discovery of the first non-peptide full agonists for the human bradykinin B(2) receptor incorporating 4-(2-picolyloxy)quinoline and 1-(2-picolyl)benzimidazole frameworks” (J Med Chem, 2004)

Each compound was assayed against T1, B2 bradykinin receptor (Homo sapiens, UniProt P30411) (assay: Inhibition of [3H]BK (1.0 nM) binding to the human bradykinin receptor B2, expressed in CHO cells).
T1 sequence (P30411 whole entry): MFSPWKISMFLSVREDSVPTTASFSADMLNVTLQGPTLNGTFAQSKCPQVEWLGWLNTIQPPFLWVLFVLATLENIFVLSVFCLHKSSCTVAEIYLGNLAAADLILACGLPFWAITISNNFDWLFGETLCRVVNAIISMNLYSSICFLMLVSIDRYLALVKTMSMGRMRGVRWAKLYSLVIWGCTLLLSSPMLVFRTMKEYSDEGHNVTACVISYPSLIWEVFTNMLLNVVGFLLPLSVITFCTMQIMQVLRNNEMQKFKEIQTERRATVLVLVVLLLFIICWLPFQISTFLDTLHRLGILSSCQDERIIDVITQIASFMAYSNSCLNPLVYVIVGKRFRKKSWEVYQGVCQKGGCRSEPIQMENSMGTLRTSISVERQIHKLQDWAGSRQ
Format: cell-based
How it was run: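 Whole CHO (dhfr-) cells stably expressing human B2, seeded 3.0 × 10^4 cells/well and cultured 1 day. Incubated with 1.0 nM [3H]BK plus test compound for 2 h at 4 °C in pH 7.2 HEPES/N-methyl-D-glucamine buffer with bacitracin, enalaprilat and 0.1% BSA. Cells lysed in SDS/NaOH for scintillation counting. Nonspecific binding with 1 μM BK; three experiments.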

IC50 [nM] | SMILES
0.41 | CNC(=O)c1ccc(/C=C/C(=O)NCC(=O)N(C)c2ccc(Cl)c(COc3cccc4c(OCc5ccccn5)cc(C)nc34)c2Cl)cc1
0.4 | Cc1cc(OCc2ccccn2)c2cccc(OCc3c(Cl)ccc(N(C)C(=O)CNC(=O)/C=C/c4ccc(C(=O)Nc5ccncc5)cc4)c3Cl)c2n1
34 | CCOc1cc(C)nc2c(OCc3c(Cl)ccc(N(C)C(=O)CNC(=O)/C=C/c4ccc(C(=O)NC)cc4)c3Cl)cccc12
3.7 | CNC(=O)c1ccc(/C=C/C(=O)NCC(=O)N(C)c2ccc(Cl)c(COc3cccc4c(OCC(=O)N(C)C)cc(C)nc34)c2Cl)cc1
61 | CNC(=O)c1ccc(/C=C/C(=O)NCC(=O)N(C)c2ccc(Cl)c(COc3cccc4c(OC5CCCC5)cc(C)nc34)c2Cl)cc1
2.6 | CCOC(=O)COc1cc(C)nc2c(OCc3c(Cl)ccc(N(C)C(=O)CNC(=O)/C=C/c4ccc(C(=O)NC)cc4)c3Cl)cccc12

Further lines, the compound ahead of its results:

SMILES | IC50 [nM]
CCCOc1cc(C)nc2c(OCc3c(Cl)ccc(N(C)C(=O)CNC(=O)/C=C/c4ccc(C(=O)NC)cc4)c3Cl)cccc12 | 77
CNC(=O)c1ccc(/C=C/C(=O)NCC(=O)N(C)c2ccc(Cl)c(COc3cccc4c(OC(C)C)cc(C)nc34)c2Cl)cc1 | 13
CNC(=O)c1ccc(/C=C/C(=O)NCC(=O)N(C)c2ccc(Cl)c(COc3cccc4c(OC)cc(C)nc34)c2Cl)cc1 | 8.1
Cc1cc(OCc2ccccn2)c2cccc(OCc3c(Cl)ccc(N(C)C(=O)CNC(=O)/C=C/c4ccc(C(=O)N(C)C)cc4)c3Cl)c2n1 | 1.4

The compounds below were run against T2, B2 bradykinin receptor (Homo sapiens) (UniProt P30411) (assay: (§1) Relative induced inositol phosphate formation in CHO cells expressing the human B2 receptor compared to bradykinin (10 nM)).
T2 sequence (whole entry): T1 sequence (P30411 whole entry)
Format: functional, cell-based
How it was run: (§2)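 Human B2-expressing CHO cells labeled with [3H]inositol (1 μCi/mL) for 24 h, preincubated with 10 mM LiCl, then exposed to compound for 30 min at 37 °C. Stopped with 5% TCA; IP1–IP3 separated by anion-exchange chromatography and counted. Basal radioactivity subtracted; response expressed relative to 10 nM BK.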

Relative agonistic activity [%] | SMILES
59.5 | CNC(=O)c1ccc(/C=C/C(=O)NCC(=O)N(C)c2ccc(Cl)c(COc3cccc4c(OCc5ccccn5)cc(C)nc34)c2Cl)cc1
47.4 | Cc1cc(OCc2ccccn2)c2cccc(OCc3c(Cl)ccc(N(C)C(=O)CNC(=O)/C=C/c4ccc(C(=O)Nc5ccncc5)cc4)c3Cl)c2n1
30.8 | CNC(=O)c1ccc(/C=C/C(=O)NCC(=O)N(C)c2ccc(Cl)c(COc3cccc4c(OCC(=O)N(C)C)cc(C)nc34)c2Cl)cc1
34.3 | Cc1cc(OCc2ccccn2)c2cccc(OCc3c(Cl)ccc(N(C)C(=O)CNC(=O)/C=C/c4ccc(C(=O)N(C)C)cc4)c3Cl)c2n1
53.7 | CCOC(=O)COc1cc(C)nc2c(OCc3c(Cl)ccc(N(C)C(=O)CNC(=O)/C=C/c4ccc(C(=O)NC)cc4)c3Cl)cccc12

Each compound was assayed against T2, B2 bradykinin receptor (Homo sapiens) (assay: Relative agonistic activity (10 uM) induced inositol phosphate formation in CHO cells expressing the human B2 receptor compared to bradykinin (10 nM)).
Format: functional, cell-based
How it was run: as §2

Relative agonistic activity [%] | SMILES
56.9 | CNC(=O)c1ccc(/C=C/C(=O)NCC(=O)N(C)c2ccc(Cl)c(COc3cccc4c(OCc5ccccn5)cc(C)nc34)c2Cl)cc1
24.4 | CNC(=O)c1ccc(/C=C/C(=O)NCC(=O)N(C)c2ccc(Cl)c(COc3cccc4c(OCC(=O)N(C)C)cc(C)nc34)c2Cl)cc1
66.4 | CCOC(=O)COc1cc(C)nc2c(OCc3c(Cl)ccc(N(C)C(=O)CNC(=O)/C=C/c4ccc(C(=O)NC)cc4)c3Cl)cccc12

Each compound was assayed against T2, B2 bradykinin receptor (Homo sapiens) (assay: as §1).
Format: functional, cell-based
How it was run: as §2

Relative agonistic activity [%] | SMILES
51.3 | CNC(=O)c1ccc(/C=C/C(=O)NCC(=O)N(C)c2ccc(Cl)c(COc3cccc4c(OCc5ccccn5)cc(C)nc34)c2Cl)cc1
36.7 | Cc1cc(OCc2ccccn2)c2cccc(OCc3c(Cl)ccc(N(C)C(=O)CNC(=O)/C=C/c4ccc(C(=O)Nc5ccncc5)cc4)c3Cl)c2n1
22.3 | Cc1cc(OCc2ccccn2)c2cccc(OCc3c(Cl)ccc(N(C)C(=O)CNC(=O)/C=C/c4ccc(C(=O)N(C)C)cc4)c3Cl)c2n1

Each compound was assayed against T3, B2 bradykinin receptor (Cavia porcellus, UniProt O70526) (assay: Concentration required to inhibit specific binding of [3H]-BK(0.06 nM) to the bradykinin receptor B2).
T3 sequence (O70526 whole entry): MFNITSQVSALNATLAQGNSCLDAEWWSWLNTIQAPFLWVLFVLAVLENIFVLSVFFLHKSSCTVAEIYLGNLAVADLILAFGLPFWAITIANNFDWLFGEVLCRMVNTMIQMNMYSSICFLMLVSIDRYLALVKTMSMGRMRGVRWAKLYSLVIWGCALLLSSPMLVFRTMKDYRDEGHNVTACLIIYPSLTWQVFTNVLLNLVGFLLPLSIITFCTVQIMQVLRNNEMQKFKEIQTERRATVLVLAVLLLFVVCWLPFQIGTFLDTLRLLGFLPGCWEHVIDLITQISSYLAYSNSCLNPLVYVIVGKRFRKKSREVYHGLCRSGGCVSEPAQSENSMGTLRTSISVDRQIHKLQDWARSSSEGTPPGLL
How it was run: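 Guinea pig (male Hartley) ileum membranes in pH 6.8 TES buffer with phenanthroline, bacitracin, DTT, captopril and 0.1% BSA; 0.2 mg protein/mL incubated with 0.06 nM [3H]BK and varying test concentrations, 60 min at room temperature; filtration on glass fiber filters, scintillation counting. Nonspecific binding with 1 μM unlabeled BK. IC50 averaged over at least three determinations.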

IC50 [nM] | SMILES
2.3 | CNC(=O)c1ccc(/C=C/C(=O)NCC(=O)N(C)c2ccc(Cl)c(COc3cccc4c(OCc5ccccn5)cc(C)nc34)c2Cl)cc1
0.19 | CCOc1cc(C)nc2c(OCc3c(Cl)ccc(N(C)C(=O)CNC(=O)/C=C/c4ccc(C(=O)NC)cc4)c3Cl)cccc12
30 | CNC(=O)c1ccc(/C=C/C(=O)NCC(=O)N(C)c2ccc(Cl)c(COc3cccc4c(OCC(=O)N(C)C)cc(C)nc34)c2Cl)cc1
25 | CNC(=O)c1ccc(/C=C/C(=O)NCC(=O)N(C)c2ccc(Cl)c(COc3cccc4c(OC5CCCC5)cc(C)nc34)c2Cl)cc1
20 | CCOC(=O)COc1cc(C)nc2c(OCc3c(Cl)ccc(N(C)C(=O)CNC(=O)/C=C/c4ccc(C(=O)NC)cc4)c3Cl)cccc12

Second part, the compound before the results:

SMILES | IC50 [nM]
CCCOc1cc(C)nc2c(OCc3c(Cl)ccc(N(C)C(=O)CNC(=O)/C=C/c4ccc(C(=O)NC)cc4)c3Cl)cccc12 | 1.2
CNC(=O)c1ccc(/C=C/C(=O)NCC(=O)N(C)c2ccc(Cl)c(COc3cccc4c(OC(C)C)cc(C)nc34)c2Cl)cc1 | 1.2
CNC(=O)c1ccc(/C=C/C(=O)NCC(=O)N(C)c2ccc(Cl)c(COc3cccc4c(OC)cc(C)nc34)c2Cl)cc1 | 0.23

The compounds below were run on WI-38 (assay: Relative agonistic activity (10 uM) induced PGE-2 production in human fibroblast WI-38 cells compared to bradykinin (100 nM)).
Format: functional
How it was run: (§3)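 WI-38 human fibroblasts seeded 1 × 10^5 cells/well in E-MEM with 1% FBS, cultured 24 h. Medium replaced with Hanks-BSA buffer, then test compound for 30 min at 37 °C. Supernatant PGE2 measured by EIA, with control (no compound) subtracted. Result expressed relative to 100 nM BK.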

SMILES | Relative agonistic activity [%]
COc1nc2c(OCc3c(Cl)ccc(N(C)C(=O)CNC(=O)/C=C/c4ccc(NC(C)=O)nc4)c3Cl)cccc2n1C | 24.2
CNC(=O)c1ccc(/C=C/C(=O)NCC(=O)N(C)c2ccc(Cl)c(COc3cccc4c(OCc5ccccn5)cc(C)nc34)c2Cl)cc1 | 140

The compounds below were run on WI-38 (assay: Relative agonistic activity (1 uM) induced PGE-2 production in human fibroblast WI-38 cells compared to bradykinin (100 nM)).
Format: functional
How it was run: as §3

SMILES | Relative agonistic activity [%]
COc1nc2c(OCc3c(Cl)ccc(N(C)C(=O)CNC(=O)/C=C/c4ccc(NC(C)=O)nc4)c3Cl)cccc2n1C | 4.2
CNC(=O)c1ccc(/C=C/C(=O)NCC(=O)N(C)c2ccc(Cl)c(COc3cccc4c(OCc5ccccn5)cc(C)nc34)c2Cl)cc1 | 81.2
